Data from ChEMBL document CHEMBL1123323, “Isolation, synthesis, and antitumor evaluation of spirohydantoin aziridine, a mutagenic metabolite of spirohydantoin mustard” (J Med Chem, 1986).
Values joined by “and” are separate entries in the source; they are usually repeats but may differ in a detail not shown here. Identical values can stand only once.

Assays:
P388 [1] = experiment: Percent increase in life span of treated (5 mg/kg, qd 1-9 days) mice as compared to the untreated leukemia controls; Expressed as therapeutic response; type: functional, Mus musculus
Summary of the method: (§1)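 Female CDF1 mice given 1×10^6 P388 leukemia cells intraperitoneally. Drug in reagent-grade Me₂SO, dosed by average body weight in 0.1 mL. Life-span increase is from median day of death versus untreated leukemic controls. Tumor cell kill and log change (net change in viable tumor stem cells, end versus start of treatment) use a historical doubling time of 0.44 day.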

P388 [2] = experiment: Percent of deaths after administration (10 mg/kg, day 1 only) in normal mice; type: functional, Mus musculus
Summary of the method: (§2)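 Non-tumored mice treated concurrently as drug toxicity controls. Drug in reagent-grade Me₂SO, dosed by average body weight in 0.1 mL. Deaths scored.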

P388 [3] = experiment: Percent increase in life span of treated (5 mg/kg, day 1 only) mice as compared to the untreated leukemia controls; Expressed as therapeutic response; type: functional, Mus musculus; summary of the method: as §1
P388 [4] = experiment: Percent increase in life span of treated (10 mg/kg, qd 1-9 days) mice as compared to the untreated leukemia controls; Expressed as therapeutic response; type: functional, Mus musculus; summary of the method: as §1
P388 [5] = experiment: Percent of deaths after administration (15 mg/kg, day 1 only) in leukemic mice; type: functional, Mus musculus; summary of the method: as §1
P388 [6] = experiment: Percent of deaths after administration (5 mg/kg, day 1 only) in leukemic mice; type: functional, Mus musculus; summary of the method: as §1
P388 [7] = experiment: Approximate number of tumor cells alive after administration (5 mg/kg, day 1 only) in normal mice; Expressed as therapeutic response; type: functional, Mus musculus; summary of the method: as §1
[8] = Approximate number of tumor cells alive after administration (5 mg/kg, qd 1-9 days) in normal mice; Expressed as therapeutic response; type: ADME, organism-based; conditions: mouse, in vivo; summary of the method: as §1
P388 [9] = experiment: Percent of deaths after administration (20 mg/kg, qd 1-9 days) in leukemic mice; type: functional, Mus musculus; summary of the method: as §1
[10] = (§3) Approximate number of tumor cells alive after administration (10 mg/kg, day 1 only) in normal mice; Expressed as therapeutic response; type: ADME, organism-based; conditions: mouse, in vivo; summary of the method: as §1
P388 [11] = experiment: Percent of deaths after administration (10 mg/kg, qd 1-9 days) in leukemic mice; type: functional, Mus musculus; summary of the method: as §1
P388 [12] = experiment: Approximate log change after administration (5 mg/kg, day 1 only) in normal mice; Expressed as therapeutic response; type: functional, Mus musculus; summary of the method: as §1
[13] = Approximate number of tumor cells alive after administration (20 mg/kg, qd 1-9 days) in normal mice; Expressed as therapeutic response; type: ADME, organism-based; conditions: mouse, in vivo; summary of the method: as §1
P388 [14] = experiment: Percent increase in life span of treated (15 mg/kg, day 1 only) mice as compared to the untreated leukemia controls; Expressed as therapeutic response; type: functional, Mus musculus; summary of the method: as §1
[15] = Approximate number of tumor cells alive after administration (15 mg/kg, day 1 only) in normal mice; Expressed as therapeutic response; type: ADME, organism-based; conditions: mouse, in vivo; summary of the method: as §1
P388 [16] = experiment: as §3; type: functional, Mus musculus; summary of the method: as §1
P388 [17] = experiment: Approximate log change after administration (10 mg/kg, day 1 only) in normal mice; Expressed as therapeutic response; type: functional, Mus musculus; summary of the method: as §1
[18] = Approximate number of tumor cells alive after administration (10 mg/kg, qd 1-9 days) in normal mice; Expressed as therapeutic response; type: ADME, organism-based; conditions: mouse, in vivo; summary of the method: as §1
P388 [19] = experiment: Percent increase in life span of treated (20 mg/kg, qd 1-9 days) mice as compared to the untreated leukemia controls; Expressed as therapeutic response; type: functional, Mus musculus; summary of the method: as §1
P388 [20] = experiment: Percent of deaths after administration (5 mg/kg, qd 1-9 days) in leukemic mice; type: functional, Mus musculus; summary of the method: as §1
P388 [21] = experiment: Percent of deaths after administration (15 mg/kg, day 1 only) in normal mice; type: functional, Mus musculus; summary of the method: as §2
P388 [22] = experiment: Approximate number of tumor cells alive after administration (20 mg/kg, day 1 only) in normal mice; Expressed as therapeutic response; type: functional, Mus musculus; summary of the method: as §1
P388 [23] = experiment: Percent of deaths after administration (20 mg/kg, day 1 only) in leukemic mice; type: functional, Mus musculus
[24] = Approximate number of tumor cells alive after administration (60 mg/kg, day 1 only) in normal mice; Expressed as therapeutic response; type: ADME, organism-based; conditions: mouse, in vivo; summary of the method: as §1
P388 [25] = experiment: Percent of deaths after administration (30 mg/kg, day 1 only) in leukemic mice; type: functional, Mus musculus; summary of the method: as §1
P388 [26] = experiment: Percent increase in life span of treated (60 mg/kg, day 1 only) mice as compared to the untreated leukemia controls; Expressed as therapeutic response; type: functional, Mus musculus; summary of the method: as §1
P388 [27] = experiment: Percent of deaths after administration (45 mg/kg, day 1 only) in leukemic mice; type: functional, Mus musculus; summary of the method: as §1
[28] = Approximate number of tumor cells alive after administration (45 mg/kg, day 1 only) in normal mice; Expressed as therapeutic response; type: ADME, organism-based; conditions: mouse, in vivo; summary of the method: as §1
P388 [29] = experiment: Approximate log change after administration (20 mg/kg, day 1 only) in normal mice; Expressed as therapeutic response; type: functional, Mus musculus
Summary of the method: (§4)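 Female CDF1 mice were implanted intraperitoneally with 1×10^6 P388 leukemia cells. Drug was prepared in reagent-grade Me₂SO according to average body weight, with each dose in 0.1 mL. Concurrent drug toxicity controls were run. Tumor cell kill was calculated from median day of death using a historical doubling time of 0.44 day. Log change is the net change in viable tumor stem cells from the start to the end of treatment.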

Salmonella typhimurium [30] = experiment: Mutagenic activity against Salmonella Typhimurium TA1535 (SHM equiv/plate 1 ug); Expressed as difference between the observed number of revertants and the average number of spontaneous revertants (Expt 2); type: functional, Salmonella enterica subsp. enterica serovar Typhimurium
Summary of the method: (§5)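 Salmonella typhimurium TA1535 plate incorporation assay without S9 activation. TLC-isolated metabolite and synthetic aziridine dosed as SHM equivalents per plate. Score is revertants minus mean spontaneous revertants, from two separate experiments.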

P388 [31] = experiment: Percent increase in life span of treated (20 mg/kg, day 1 only) mice as compared to the untreated leukemia controls; Expressed as therapeutic response; type: functional, Mus musculus; summary of the method: as §1
P388 [32] = experiment: Percent increase in life span of treated (10 mg/kg, day 1 only) mice as compared to the untreated leukemia controls; Expressed as therapeutic response; type: functional, Mus musculus; summary of the method: as §1
P388 [33] = experiment: Approximate number of tumor cells alive after administration (30 mg/kg, day 1 only) in normal mice; Expressed as therapeutic response; type: functional, Mus musculus; summary of the method: as §1
P388 [34] = experiment: Percent of deaths after administration (60 mg/kg, day 1 only) in leukemic mice; type: functional, Mus musculus; summary of the method: as §1
P388 [35] = experiment: Percent of deaths after administration (20 mg/kg, qd 1-9 days) in normal mice; type: functional, Mus musculus; summary of the method: as §2
P388 [36] = experiment: Approximate log change after administration (30 mg/kg, day 1 only) in normal mice; Expressed as therapeutic response; type: functional, Mus musculus; summary of the method: as §4
Salmonella typhimurium [37] = experiment: Mutagenic activity against Salmonella Typhimurium TA1535 (SHM equiv/plate 10 ug); Expressed as difference between the observed number of revertants and the average number of spontaneous revertants (Expt 1); type: functional, Salmonella enterica subsp. enterica serovar Typhimurium; summary of the method: as §5
P388 [38] = experiment: Percent of deaths after administration (30 mg/kg, day 1 only) in normal mice; type: functional, Mus musculus; summary of the method: as §2
Salmonella typhimurium [39] = experiment: Mutagenic activity against Salmonella Typhimurium TA1535 (SHM equiv/plate 10 ug); Expressed as difference between the observed number of revertants and the average number of spontaneous revertants (Expt 2); type: functional, Salmonella enterica subsp. enterica serovar Typhimurium; summary of the method: as §5
P388 [40] = experiment: Percent of deaths after administration (10 mg/kg, day 1 only) in leukemic mice; type: functional, Mus musculus; summary of the method: as §1
Salmonella typhimurium [41] = experiment: Mutagenic activity against Salmonella Typhimurium TA1535 (SHM equiv/plate 1 ug); Expressed as difference between the observed number of revertants and the average number of spontaneous revertants (Expt 1); type: functional, Salmonella enterica subsp. enterica serovar Typhimurium; summary of the method: as §5
P388 [42] = experiment: Percent of deaths after administration (60 mg/kg, day 1 only) in normal mice; type: functional, Mus musculus; summary of the method: as §2
P388 [43] = experiment: Percent of deaths after administration (20 mg/kg, day 1 only) in normal mice; type: functional, Mus musculus; summary of the method: as §2
Salmonella typhimurium [44] = experiment: Mutagenic activity against Salmonella Typhimurium TA1535 (SHM equiv/plate 100 ug); Expressed as difference between the observed number of revertants and the average number of spontaneous revertants (Expt 2); type: functional, Salmonella enterica subsp. enterica serovar Typhimurium; summary of the method: as §5
P388 [45] = experiment: Percent increase in life span of treated (30 mg/kg, day 1 only) mice as compared to the untreated leukemia controls; Expressed as therapeutic response; type: functional, Mus musculus; summary of the method: as §1

O=C1NC2(CCCCC2)C(=O)N1CCN(CCCl)CCCl [SPIROMUSTINE]
ILS (P388 [1]): -45%
Activity (P388 [2]): 33%
ILS (P388 [3]): 30%
ILS (P388 [4]): -50%
Activity (P388 [5]): 40%
Activity (P388 [6]): 10%
Activity (P388 [7]): 43000
Activity [8]: Toxic
Activity (P388 [9]): 100%
Activity [10]: Toxic
Activity (P388 [11]): 100%
Log change (P388 [12]): -2.1
Activity [13]: Toxic
ILS (P388 [14]): 35%
Activity [15]: Toxic
Activity (P388 [16]): 8900
Log change (P388 [17]): -2.7
Activity [18]: Toxic
ILS (P388 [19]): -60%
Activity (P388 [20]): 100%
Activity (P388 [21]): 50%

O=C1NC2(CCCCC2)C(=O)N1CCN1CC1
ILS (P388 [1]): -5%
Activity (P388 [22]): 4800000
Activity (P388 [23]): 0%
Activity [24]: Toxic
ILS (P388 [4]): -40%
Activity (P388 [25]): 16% and 0%
ILS (P388 [26]): -30%
Activity (P388 [27]): 33%
Activity [28]: Toxic
Log change (P388 [29]): 0
Activity (Salmonella typhimurium [30]): 21
ILS (P388 [31]): 0%
Activity [8]: Toxic
Activity (P388 [9]): 83%
Activity (P388 [11]): 0%
ILS (P388 [32]): 0%
Activity (P388 [33]): 4800000
Activity (P388 [34]): 50%
Activity (P388 [35]): 0%
Log change (P388 [36]): 0
Activity (Salmonella typhimurium [37]): 227
Activity [13]: Toxic
Activity (P388 [38]): 0%
Activity (Salmonella typhimurium [39]): 238
Activity (P388 [40]): 0%
Activity (Salmonella typhimurium [41]): 15
Activity (P388 [16]): 4800000
Activity (P388 [42]): 0%
Activity (P388 [43]): 0%
Activity (Salmonella typhimurium [44]): 2000%
Activity [18]: Toxic
ILS (P388 [19]): -25%
ILS (P388 [45]): 0%
Activity (P388 [20]): 83%
